These results are taken from ChEMBL document CHEMBL5329223, “Newly synthesized 6-substituted piperazine/phenyl-9-cyclopentyl containing purine nucleobase analogs act as potent anticancer agents and induce apoptosis via inhibiting Src in hepatocellular carcinoma cells” (RSC Med Chem, 2023).

Assay [1] deals with Huh-7. Put plainly: Cytotoxicity against human Huh-7 cells assessed as cell growth inhibition incubated for 72 hrs by SRB assay. The class given is functional, cell-based. Conditions: Huh-7, 72 h. The gist of the method:
(§1)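 Cells seeded at 1000–3000 per well, treated after 24 h with 2.5–40 μM (40, 20, 10, 5, 2.5 μM) for 72 h, in duplicate or triplicate; DMSO negative control. Fixed with 10% TCA 1 h at 4 °C, stained with 0.4% SRB in 1% acetic acid, dye solubilized in 10 mM TBS, A515 read; OD normalized to DMSO control, IC50 from growth-inhibition curves.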

Assay [2] deals with Tyrosine-protein kinase BTK (Homo sapiens) (UniProt Q06187). Put plainly: Inhibition of human BTK at 5 uM by Kinomescan profiling analysis relative to control. The gist of the method: (§2)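 Compounds in DMSO screened by KINOMEScan against a panel of human kinases for direct interaction, at 5000 nM or 10 000 nM depending on compound; scores calculated relative to DMSO negative control.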

Assay [3] deals with ALK tyrosine kinase receptor (Homo sapiens) (UniProt Q9UM73). Put plainly: Inhibition of human ALK at 5 uM by Kinomescan profiling analysis relative to control. The gist of the method: as §2
The subject of a further assay is PLC. Nature of the assay: Cytotoxicity against human PLC cells assessed as cell growth inhibition incubated for 72 hrs by SRB assay. The class given is functional, cell-based. The method in brief:
as §1
For orientation: Sulforhodamine B stains cellular protein and so reports cell mass.

For assay [4], the target named is Proto-oncogene tyrosine-protein kinase Src (Homo sapiens) (UniProt P12931). Put plainly: Inhibition of Src activation in human Huh-7 cells assessed as decrease in cyclin E level at 5 uM incubated for 72 hrs by Western blot analysis. In kind it is cell-based. The method in brief: (§3)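 Huh7 cells (300 000 per dish) treated 24 h after seeding with 5 μM or DMSO for 72 h. Immunoblot for PARP-1, phospho-Src Tyr416, Src, Rb, phospho-Rb Ser807/811, Cdk2; calnexin and actin as loading controls.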
For orientation: A western blot detects proteins with antibodies after separation by electrophoresis.

In assay [5] the test system is Mahlavu. Nature of the assay: Upregulation of intracellular ATP level in human Mahlavu cells at 5 uM incubated for 72 hrs by Kinase Glo assay. In kind it is functional, cell-based. The method in brief: (§4)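 Huh7 and Mahlavu cells grown 24 h, then treated with 5 μM for 72 h. Lysates protein-normalized by Bradford; ATP read by Kinase-Glo Plus luminescence per kit protocol. Staurosporine positive control, DMSO negative control.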
A general note: Kinase-Glo measures the ATP left after a reaction by luminescence.

The test system of a further assay is SNU-387. Put plainly: Cytotoxicity against human SNU-387 cells assessed as cell growth inhibition incubated for 72 hrs by SRB assay. The conditions noted are these: SNU-387, 72 h. The class given is functional, cell-based. The gist of the method:
as §1

The test system of assay [6] is Huh-7. Put plainly: Induction of cell cycle arrest in human Huh-7 cells assessed as increase in accumulation of cells at subG1 phase at 5 uM incubated for 72 hrs by PI staining based flow cytometry. The class given is functional. The method in brief:
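Huh7 and Mahlavu cells serum-starved 24 h to synchronize, then given 5 μM or DMSO in fresh growth medium for 72 h. Trypsinized, fixed in ice-cold 70% ethanol at least 3 h at −20 °C, PI-stained with a cell cycle kit, analyzed by flow cytometry for SubG1.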

For the next assay, the system named is SNU-423. Nature of the assay: Cytotoxicity against human SNU-423 cells assessed as cell growth inhibition incubated for 72 hrs by SRB assay. Conditions: SNU-423, 72 h. In kind it is functional, cell-based. The gist of the method:
as §1

The nature of assay [7]: Cytotoxicity against human FOCUS cells assessed as cell growth inhibition incubated for 72 hrs by SRB assay. The class given is functional, cell-based. The method in brief: as §1
Assay [8] concerns Huh-7. Put plainly: Upregulation of intracellular ATP level in human Huh-7 cells at 5 uM incubated for 72 hrs by Kinase Glo assay. In kind it is functional, cell-based. The gist of the method:
as §4

Assay [9] has as its system Huh-7. Nature of the assay: Cytotoxicity against human Huh-7 cells assessed as cell growth inhibition at 0.625 to 5 uM measured upto 72 hrs by RT-CES analysis. The class given is functional, cell-based. The conditions noted are these: dose 0.625-5 µM. The gist of the method: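 Huh7 cells, 2000 per well, treated 24 h after seeding alongside DMSO control; cell index from impedance recorded every 30 min; plots for each concentration normalized to DMSO-treated cells.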

Assay [10] relates to Huh-7. Put plainly: Induction of morphological changes in human Huh-7 cells assessed as horseshoe-like condensed nuclei at 5 uM incubated for 72 hrs by Hoechst 33258 dye based microscopy. In kind it is functional, cell-based. The gist of the method:
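Huh7 cells on coverslips (50 000 per well) given 5 μM or DMSO 24 h after seeding for 72 h; permeabilized with ice-cold methanol 10 min, Hoechst 33258 stain 5 min in the dark, imaged by fluorescence microscopy with 40× objective.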

The test system of a further assay is HCT-116. Put plainly: Cytotoxicity against human HCT-116 cells assessed as cell growth inhibition incubated for 72 hrs by SRB assay. The conditions noted are these: HCT-116, 72 h. The class given is functional, cell-based. The gist of the method:
as §1

The next assay concerns SNU-449. Put plainly: Cytotoxicity against human SNU-449 cells assessed as cell growth inhibition incubated for 72 hrs by SRB assay. Conditions: SNU-449, 72 h. The class given is functional, cell-based. The method in brief: as §1
Assay [11] relates to Huh-7. Nature of the assay: Induction of apoptosis in human Huh-7 cells assessed as increase in PARP-1 cleavage at 5 uM incubated for 72 hrs by Western blot analysis. In kind it is functional, cell-based. The method in brief: as §3
In the next assay the test system is MCF7. Nature of the assay: Cytotoxicity against human MCF7 cells assessed as cell growth inhibition incubated for 72 hrs by SRB assay. The class given is functional, cell-based. Conditions: MCF7, 72 h. The method in brief:
as §1

A further assay relates to SNU-398. Nature of the assay: Cytotoxicity against human SNU-398 cells assessed as cell growth inhibition incubated for 72 hrs by SRB assay. The class given is functional, cell-based. Conditions: SNU-398, 72 h. The method in brief: as §1
Assay [12] deals with Proto-oncogene tyrosine-protein kinase Src (Homo sapiens) (UniProt P12931). Put plainly: Inhibition of Src activation in human Huh-7 cells assessed as decrease in phosphorylated Src level at 5 uM incubated for 72 hrs by Western blot analysis. In kind it is cell-based. The method in brief: as §3
In a further assay the test system is Hep 3B2. Nature of the assay: Cytotoxicity against human Hep3B cells assessed as cell growth inhibition incubated for 72 hrs by SRB assay. The class given is functional, cell-based. The gist of the method: as §1
For the next assay, the system named is HepG2. Put plainly: Cytotoxicity against human HepG2 cells assessed as cell growth inhibition incubated for 72 hrs by SRB assay. The conditions noted are these: HepG2, 72 h. In kind it is functional, cell-based. The gist of the method:
as §1

The target of assay [13] is Proto-oncogene tyrosine-protein kinase Src (Homo sapiens) (UniProt P12931). Nature of the assay: Inhibition of Src activation in human Huh-7 cells assessed as decrease in Cdk2 level at 5 uM incubated for 72 hrs by Western blot analysis. The class given is cell-based. The method in brief: as §3
Assay [14] has the same target. Put plainly: Inhibition of Src activation in human Huh-7 cells assessed as decrease in phosphorylated Rb level at 5 uM incubated for 72 hrs by Western blot analysis. The class given is cell-based. The gist of the method:
as §3

The test system of assay [15] is Mahlavu. Nature of the assay: Cytotoxicity against human Mahlavu cells assessed as cell growth inhibition incubated for 72 hrs by SRB assay. In kind it is functional, cell-based. The gist of the method:
as §1

Another assay relates to SNU-182. Nature of the assay: Cytotoxicity against human SNU-182 cells assessed as cell growth inhibition incubated for 72 hrs by SRB assay. The class given is functional, cell-based. Conditions: SNU-182, 72 h. The gist of the method: as §1
A further assay deals with SNU-475. Nature of the assay: Cytotoxicity against human SNU-475 cells assessed as cell growth inhibition incubated for 72 hrs by SRB assay. The class given is functional, cell-based. The conditions noted are these: SNU-475, 72 h. The gist of the method: as §1
The target of assay [16] is T1, Discoidin domain-containing receptor 2 (Homo sapiens) (UniProt Q16832).
T1 sequence (whole entry): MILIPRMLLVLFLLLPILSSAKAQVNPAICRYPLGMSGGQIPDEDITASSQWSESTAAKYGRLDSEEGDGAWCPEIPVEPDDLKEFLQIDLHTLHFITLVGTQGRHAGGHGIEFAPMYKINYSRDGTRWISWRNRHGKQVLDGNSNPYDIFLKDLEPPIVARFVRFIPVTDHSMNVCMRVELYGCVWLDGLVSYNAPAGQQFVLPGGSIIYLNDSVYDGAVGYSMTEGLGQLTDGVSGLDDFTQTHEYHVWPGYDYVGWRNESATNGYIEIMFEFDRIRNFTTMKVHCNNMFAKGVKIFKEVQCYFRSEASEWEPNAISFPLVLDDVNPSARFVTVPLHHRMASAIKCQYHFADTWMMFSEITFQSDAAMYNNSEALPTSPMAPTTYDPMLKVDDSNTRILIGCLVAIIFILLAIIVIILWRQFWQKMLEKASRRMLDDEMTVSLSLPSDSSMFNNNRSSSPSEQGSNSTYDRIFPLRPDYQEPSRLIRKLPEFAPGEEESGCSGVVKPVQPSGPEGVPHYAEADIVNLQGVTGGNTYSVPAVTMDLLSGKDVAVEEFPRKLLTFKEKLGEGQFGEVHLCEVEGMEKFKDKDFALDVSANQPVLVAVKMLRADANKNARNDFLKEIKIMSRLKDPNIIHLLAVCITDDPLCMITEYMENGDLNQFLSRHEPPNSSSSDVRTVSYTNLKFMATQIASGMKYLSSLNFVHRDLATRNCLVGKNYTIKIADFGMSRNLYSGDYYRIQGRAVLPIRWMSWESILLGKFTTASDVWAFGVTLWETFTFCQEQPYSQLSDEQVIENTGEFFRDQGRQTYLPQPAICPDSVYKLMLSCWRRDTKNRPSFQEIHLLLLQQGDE
Nature of the assay: Inhibition of human DDR2 at 10 uM by Kinomescan profiling analysis relative to control. The method in brief: as §2

Molecules are shown by their SMILES. Active and inactive are the calls of the source. The rule behind the calls is not given here.

Chain of Proto-oncogene tyrosine-protein kinase Src (Homo sapiens) (P12931 2-536 limits assumed): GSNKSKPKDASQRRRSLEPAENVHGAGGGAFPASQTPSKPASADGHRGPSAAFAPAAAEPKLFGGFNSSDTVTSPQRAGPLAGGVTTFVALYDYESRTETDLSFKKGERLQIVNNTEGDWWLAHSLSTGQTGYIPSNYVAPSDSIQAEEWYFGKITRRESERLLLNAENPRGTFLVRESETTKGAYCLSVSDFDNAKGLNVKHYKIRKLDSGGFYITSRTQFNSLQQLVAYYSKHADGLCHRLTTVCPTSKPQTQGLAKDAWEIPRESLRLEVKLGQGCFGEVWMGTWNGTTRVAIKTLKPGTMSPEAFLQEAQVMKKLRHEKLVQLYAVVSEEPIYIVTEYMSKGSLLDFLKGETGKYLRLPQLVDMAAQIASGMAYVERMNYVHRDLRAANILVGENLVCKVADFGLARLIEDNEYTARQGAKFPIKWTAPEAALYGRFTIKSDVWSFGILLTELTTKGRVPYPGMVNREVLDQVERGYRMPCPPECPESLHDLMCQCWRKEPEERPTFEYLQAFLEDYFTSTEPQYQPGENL
Chain of ALK tyrosine kinase receptor (Homo sapiens) (Q9UM73 19-1620 limits assumed): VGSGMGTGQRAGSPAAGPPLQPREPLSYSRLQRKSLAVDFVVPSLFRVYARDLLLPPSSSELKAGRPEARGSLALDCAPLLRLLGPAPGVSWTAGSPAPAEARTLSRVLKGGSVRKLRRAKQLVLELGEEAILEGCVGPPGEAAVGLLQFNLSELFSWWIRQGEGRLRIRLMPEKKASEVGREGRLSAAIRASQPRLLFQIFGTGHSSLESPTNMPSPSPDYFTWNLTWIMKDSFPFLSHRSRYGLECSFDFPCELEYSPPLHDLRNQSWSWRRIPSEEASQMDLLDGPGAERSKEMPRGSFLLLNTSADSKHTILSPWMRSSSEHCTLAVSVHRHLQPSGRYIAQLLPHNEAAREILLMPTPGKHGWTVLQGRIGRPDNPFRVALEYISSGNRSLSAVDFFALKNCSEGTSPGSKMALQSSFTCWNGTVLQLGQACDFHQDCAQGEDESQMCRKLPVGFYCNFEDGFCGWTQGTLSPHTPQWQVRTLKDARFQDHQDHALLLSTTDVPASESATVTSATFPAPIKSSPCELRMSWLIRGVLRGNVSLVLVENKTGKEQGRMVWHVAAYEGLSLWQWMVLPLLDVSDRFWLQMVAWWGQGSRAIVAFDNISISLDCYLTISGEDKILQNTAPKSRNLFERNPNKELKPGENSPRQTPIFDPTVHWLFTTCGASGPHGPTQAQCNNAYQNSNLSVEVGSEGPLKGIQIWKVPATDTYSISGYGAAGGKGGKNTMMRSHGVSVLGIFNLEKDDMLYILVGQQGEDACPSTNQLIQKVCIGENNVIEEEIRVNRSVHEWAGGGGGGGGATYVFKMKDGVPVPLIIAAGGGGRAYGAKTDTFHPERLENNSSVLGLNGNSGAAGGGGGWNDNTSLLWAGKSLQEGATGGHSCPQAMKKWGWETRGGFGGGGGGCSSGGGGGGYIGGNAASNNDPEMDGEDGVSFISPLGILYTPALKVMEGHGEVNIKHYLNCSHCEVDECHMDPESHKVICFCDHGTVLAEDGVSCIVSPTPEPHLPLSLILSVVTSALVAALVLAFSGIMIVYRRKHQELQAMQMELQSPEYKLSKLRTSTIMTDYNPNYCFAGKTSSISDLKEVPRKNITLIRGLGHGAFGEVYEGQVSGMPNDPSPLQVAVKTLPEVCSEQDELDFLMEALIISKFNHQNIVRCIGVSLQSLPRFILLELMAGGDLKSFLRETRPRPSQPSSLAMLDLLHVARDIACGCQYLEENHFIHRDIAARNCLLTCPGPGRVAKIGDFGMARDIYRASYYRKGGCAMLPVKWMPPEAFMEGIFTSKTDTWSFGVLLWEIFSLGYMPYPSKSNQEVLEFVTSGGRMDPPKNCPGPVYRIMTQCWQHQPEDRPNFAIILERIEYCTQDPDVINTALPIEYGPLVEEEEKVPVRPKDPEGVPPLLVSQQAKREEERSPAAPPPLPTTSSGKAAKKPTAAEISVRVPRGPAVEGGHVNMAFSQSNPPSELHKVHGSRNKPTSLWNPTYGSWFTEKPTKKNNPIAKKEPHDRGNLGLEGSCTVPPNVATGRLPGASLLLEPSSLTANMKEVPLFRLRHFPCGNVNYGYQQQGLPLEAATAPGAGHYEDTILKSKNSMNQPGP
Chain of Tyrosine-protein kinase BTK (Homo sapiens) (Q06187 whole entry): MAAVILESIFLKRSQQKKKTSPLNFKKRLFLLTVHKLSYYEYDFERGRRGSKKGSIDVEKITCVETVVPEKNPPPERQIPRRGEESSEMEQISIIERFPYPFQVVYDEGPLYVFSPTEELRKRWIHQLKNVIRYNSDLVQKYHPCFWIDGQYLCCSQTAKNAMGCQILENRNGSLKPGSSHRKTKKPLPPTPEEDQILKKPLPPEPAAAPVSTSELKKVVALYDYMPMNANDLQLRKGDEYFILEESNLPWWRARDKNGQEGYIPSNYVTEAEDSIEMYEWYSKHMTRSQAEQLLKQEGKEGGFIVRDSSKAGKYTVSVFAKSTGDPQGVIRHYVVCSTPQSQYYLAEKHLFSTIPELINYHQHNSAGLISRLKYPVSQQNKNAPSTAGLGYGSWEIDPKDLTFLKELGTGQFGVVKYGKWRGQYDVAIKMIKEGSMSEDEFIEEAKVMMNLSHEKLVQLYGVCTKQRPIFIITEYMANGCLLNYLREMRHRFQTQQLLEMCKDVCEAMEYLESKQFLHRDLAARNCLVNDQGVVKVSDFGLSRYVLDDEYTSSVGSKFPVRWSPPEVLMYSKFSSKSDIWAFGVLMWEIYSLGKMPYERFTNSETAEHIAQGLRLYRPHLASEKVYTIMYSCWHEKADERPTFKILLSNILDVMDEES

As a reminder, the IC50 is the point on the concentration scale where inhibition reaches its midpoint. As usually defined, the inhibition is the change of the read-out against control, counted positive when it falls. For the compound `c1ccc(N2CCN(c3ncnc4c3ncn4C3CCCC3)CC2)cc1`, the 50% inhibitory concentration (IC50) with Huh-7 [1] is 1000 nM; with PLC it was 4000 nM; in the assay on SNU-387, 13000 nM; in the assay on SNU-423, 11000 nM; in assay [7], 600 nM; with HCT-116 it was 2100 nM. Also, the IC50 in the assay with SNU-449 is 2000 nM; with MCF7 it was 100 nM; in the assay with SNU-398, 1200 nM; in the assay on Hep 3B2 it was under 100 nM; in the assay with HepG2, 2400 nM; in the assay on Mahlavu [15], 200 nM. Further, the IC50 amounted to 6000 nM in the assay on SNU-182 and 5800 nM in the assay on SNU-475. Further, the inhibition in [2] is 1.9%; in assay [3], 13%. Further, the inhibition entry in assay [4], in [12], in [13] and in assay [14] was “Active” in each case. Also, the outcome in the assay with Mahlavu [5], in the assay on Huh-7 [6], in the assay with Huh-7 [8], in the assay on Huh-7 [10] and in the assay with Huh-7 [11] was Active. Further, the “growth inhibition (GI)” value with Huh-7 [9] was “Active”.
`c1ccc(Oc2ccc(-c3ncnc4c3ncn4C3CCCC3)cc2)cc1`: the IC50 in the assay on Huh-7 [1] came to 700 nM; in the assay on PLC, 6500 nM; in the assay on SNU-387, 20000 nM; in the assay with SNU-423 it was 9900 nM; in [7] it was 500 nM; in the assay with HCT-116 it was 800 nM. The IC50 is under 100 nM in the assay with SNU-449; 2800 nM in the assay with MCF7; 200 nM in the assay on SNU-398; 100 nM in the assay with Hep 3B2; 2 nM in the assay with HepG2; 100 nM with Mahlavu [15]. Moreover, the IC50 stood at 65000 nM in the assay on SNU-182 and 2500 nM in the assay on SNU-475. In addition, the result in the assay with Mahlavu [5] and with Huh-7 [8] was inactive. The compound also showed an inhibition in [16] of 6%. The result with Huh-7 [6], with Huh-7 [10] and in the assay on Huh-7 [11] was Active. For the same compound, the “growth inhibition (GI)” value with Huh-7 [9] was “Active”.
